The record followed here is publication PMC5503476 (Bioorganic & medicinal chemistry letters, 2017).

The nature of data set [1]: Aqueous solubility by HPLC-UV. The format is physicochemical.
In data set [2] the test system is wild-type HIV-1 (NL4-3). As to the kind of experiment: Anti-HIV activity against wild-type HIV-1. The format is cell-based. As to conditions: Human immunodeficiency virus 1, NL43, TZM-bl, read-out: EC50 NL4-3. The gist of the method: (§1)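 Wild-type HIV-1 NL4-3 and the E138K+M184I resistant strain were tested in parallel in TZM-bl cells, with a reference NNRTI alongside. EC50 was read from luciferase reporter gene expression. New analogues were tested up to 100 ng/mL, with at least three experiments (n = 3). Fold change is the resistant-strain EC50 divided by the wild-type EC50.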

For data set [3], the system named is NL4-3 variant E138K. The format is cell-based, HIV-1.
Data set [4] relates to NL4-3 variant E138K+M184I. The format is cell-based, HIV-1. Put shortly:
as §1

Data set [5] can be described thus: Cytotoxicity. As to conditions: human, TZM-bl cells. The format is cell-based.
The nature of data set [6]: Human plasma stability assay. The data set is classed as in vitro ADME.
Setting [7] is: 0.01 M HCl, pH 2, aqueous with cosolvent or surfactant or cyclodextrin.
[8] abbreviates: EC50(resistant viral strain)/EC50(wild-type viral strain).

Converted amounts (≈) assume the structure as drawn.

Regarding `Cc1cc(/C=C/C#N)cc(C)c1Nc1ccnc(Nc2ccc(C#N)cc2)n1` [compound 2, rilpivirine, reference compound], the kinetic solubility (commonly the concentration staying in solution when a stock, usually in DMSO, is diluted into the medium) at 4 h in data set [1] (setting [7]) was found to be 86.8 µg/mL (≈ 237 µM).
As to `Cc1cc(/C=C/C#N)cc(C)c1Oc1cc(Nc2ccc(C#N)cc2)c(N)cc1C(N)=O` [compound 3], the EC50 – broadly, the concentration needed to bring the measured effect to its halfway point – in data set [2] stood at 1.82 ± 0.57 nM; in data set [3] (Human immunodeficiency virus 1, NL43, TZM-bl, read-out: EC50 E138K), 3.55 ± 0.64 nM; in data set [4] (Human immunodeficiency virus 1, NL43, TZM-bl, read-out: EC50 E138K+M184I), 3.55 ± 1.02 nM. Besides, in data set [3] (setting [8]), the “Resistance fold change (FC) E138K” value turned out to be 1.9. For the same compound, the “Resistance fold change (FC) E138K+M184I” value in data set [4] (setting [8]) was 1.9. The CC50 (commonly the concentration at which the toxic effect on the cells reaches its halfway point) in data set [5] was > 23600 nM. The solubility (kinetic) at 4 h was 2.09 µg/mL (≈ 4.94 µM) in data set [1] (setting [7]) and 0.63 µg/mL (≈ 1.49 µM) in data set [1] (phosphate buffer, pH 7.4, aqueous with cosolvent or surfactant or cyclodextrin).
Take `CC(C)NCC(O)COc1cccc2ccccc12` (stereo not shown) [propranolol]: the half-life (in general, the time in which the quantity being followed falls by half) at 10 μg/mL in data set [6] was 80 h.
